A selection: hits, their analogues and other compounds. The true share with any hit is near 1.4%.
T cell HTS – modulators of CD8 T cell-vesicle binding, primary screen, mouse 2C CD8+ T cells, flow cytometry. 2C CD8+ T cell-vesicle binding; hits give low values. response (vesicle binding), % at 7 µM. 0.068% of 330,000 active. AID 2052, 2009;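 active = response, share of CD8 T cells binding vesicles, and their 90th percentile fluorescence all below set limits, cut at about 80% in these data, passing the limit was not always enough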;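 also: values below 100% mean blocked vesicle binding to the CD8+ T cells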
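incubation = binding step 1.5 h, 37 °C, antibody labelling 20 min, ice | test system = 2C mouse CD8+ T cells | read-out basis = percent CD8+ FL2 mean versus row control | controls = Peptide-free naked vesicles (low) and QL9 vesicles with 0.7% DMSO vehicle (high) | detection = flow cytometry of vesicle-bound cells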
CASP6 VEID inh – human caspase-6 inhibitors, primary screen, biochemical, VEID-R110 fluorescence, single point, set 2; P55212; purified caspase-6, Z-VEID-R110 cleavage fluorescence; inhibition, % at 12.5 µM; 0.53% of 350,000 active; AID 686996, 2013;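 active = mean inhibition across replicates at least about 35%, with every replicate also reaching that limit, limit read from the data; inconclusive = only one of the two criteria met; inactive = neither criterion met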
Target sequence (P55212 24-179 limits assumed): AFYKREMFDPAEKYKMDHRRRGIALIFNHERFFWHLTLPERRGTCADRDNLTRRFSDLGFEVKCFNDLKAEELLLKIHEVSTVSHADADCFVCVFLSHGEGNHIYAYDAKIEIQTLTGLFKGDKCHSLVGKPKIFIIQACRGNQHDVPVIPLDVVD
Target sequence (P55212 194-293 limits assumed): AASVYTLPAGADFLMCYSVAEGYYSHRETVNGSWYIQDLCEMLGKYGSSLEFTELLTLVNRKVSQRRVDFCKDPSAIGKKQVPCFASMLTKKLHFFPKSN
Vif inh – HIV Vif self-association inhibitors, primary screen, imaging, HEK293T, single point | 0.35% of 340,000 active | inhibition, % at 7.49 µM | HEK293T cells, Vif self-association by quenched fluorescence, 24 h; in the data active = inhibition above about 50%, passing the limit was not always enough; inconclusive = no clear call, values can overlap the other calls; inactive = below about 31%
Myeloid diff 2 – induction of myeloid progenitor differentiation, primary screen, cell-based, flow cytometry, MLPCN library. ER-HoxA9 myeloid progenitors, lysozyme-GFP differentiation. calls only at 10 µM. 1% of 360,000 active. AID 624256, 2012;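 active = normalized GFP-positive differentiation at or above the plate's own cutoff, the solvent-only control mean plus 3 SD; inconclusive = no clear call, values can overlap the other calls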;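 also: cells exposed to compound for four days before flow analysis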
Numbers stand for hits; – = inactive; ? = inconclusive; · = no result given; + = active, no number; ! = not active in a repeat.

SMILES	T cell HTS	CASP6 VEID inh	Vif inh	Myeloid diff 2
CSCC[C@H](NC(=O)Nc1cccc(Br)c1)C(=O)O	–	–	–	+
Cc1ccc(S(=O)(=O)Nc2ccc3c(c2)C(=O)N([C@@H](C)CO)C[C@H](C)[C@@H](CN(C)Cc2ccc(C(F)(F)F)cc2)OCCCC[C@@H](C)O3)cc1	·	–	·	·
O=C(/C=C/c1ccco1)NC(=S)Nc1cccc(C(=O)O)c1	–	36	–	–
O=C(Nc1ccccc1C(=O)N1CCCCCC1)c1ccccc1	–	–	71	–
CCOc1cc(N2CCOCC2)c(OCC)cc1NC(C)C(=O)N1CCN(CC)CC1 (configuration not stated)	·	70.2	–	–
CNC(=O)C[C@@H]1C(=O)N(C2CCCCC2)CC1(C)C	·	–	–	+
CCOC(=O)c1c(-c2ccccc2)csc1NC(=O)c1cc(-c2ccccc2OC)on1	–	–	–	–
CN1CCN(C(=O)C[C@@H]2CC[C@H]3[C@@H](COC[C@@H](O)CN3Cc3ccc4c(c3)OCO4)O2)CC1	·	–	·	·
C[C@@H]1CCCCO[C@@H](CN(C)C(=O)Cc2ccccc2)[C@@H](C)CN([C@@H](C)CO)C(=O)c2cc(NS(=O)(=O)c3cccs3)ccc2O1	·	–	·	·
CCOC(=O)C(Oc1ccc2c(-c3ccc(OC)cc3)cc(=O)oc2c1C)c1ccccc1 (configuration not stated)	–	·	–	–
Cc1cccc(NC(=O)/C(C#N)=C/c2cn(CC(=O)NCc3ccco3)c3ccccc23)c1C	–	·	72.3	–
NCC[C@@H]1CC[C@H](NC(=O)c2ccccc2F)[C@@H](CO)O1	·	39.4	·	·
O=C(C[C@H]1CC[C@H]2[C@@H](COC[C@H](O)CN2Cc2ccc(F)cc2)O1)N1CCc2ccccc2C1	·	–	·	·
CCN1C(=O)[C@@H]2Cc3c([nH]c4ccccc34)C(c3cc(OC)c(OC)c(OC)c3)N2C1=S (some centres not stated)	–	–	–	+
Cc1nonc1NC(=O)CSc1nc2ccccc2o1	–	–	–	–
Cc1c(CCC(=O)O)c(=O)oc2c(C)c(OCc3cc4c(cc3Cl)OCO4)ccc12	–	43	–	–
Cc1cc2nc3s/c(=C/c4ccc(-c5ccccc5C(=O)O)o4)c(=O)n3c2cc1C	–	36	–	+
Oc1ccc(C[C@@H]2CNCCN2CCc2cc(C(F)(F)F)cc(C(F)(F)F)c2)cc1	–	·	·	+
C[C@@H]1CN([C@@H](C)CO)C(=O)c2cc(-c3cccnc3)cnc2O[C@@H]1CN(C)C(=O)c1ccccc1F	·	–	·	·
COc1cccc(OCc2cc(C(=O)N3CCC(c4ccncc4)CC3)no2)c1	–	–	–	+
CCCC#Cc1cnc2c(c1)C(=O)N([C@@H](C)CO)C[C@H](C)[C@H](CN(C)C(=O)Nc1ccc(OC)cc1)O2	·	–	·	·
O=C(CCl)NNC(=O)c1c(O)c2ccccc2[nH]c1=O	–	–	·	+
O=C(Cc1cccnc1)N[C@H]1CC[C@@H](CCn2cc(Cc3ccccc3)nn2)O[C@H]1CO	·	–	·	·
CCOC(=O)C1=C(C)Nc2ccccc2N/C1=N\S(=O)(=O)c1cc(C(=O)O)ccc1Cl	–	36.6	–	–
CC(C)N(CCNC(=O)c1nn(Cc2ccccc2)c(=O)c2ccccc12)C(C)C	0.0	–	–	–
SMILES	T cell HTS	CASP6 VEID inh	Vif inh	Myeloid diff 2
COc1ccccc1CNC(=O)C[C@H]1C[C@@H]2c3cc(N(C)C)ccc3O[C@@H]2[C@H](CO)O1	·	–	·	·
NS(=O)(=O)c1cccc(NC(=O)c2cccc(Oc3ccccc3)c2)c1	–	–	–	+
CCC(=O)N1CCC1(C)C(=O)Nc1ccc2c(c1)CCN2C(C)=O (configuration not stated)	·	49	–	–
C[C@H](CO)N1C[C@H](C)[C@@H](CN(C)S(=O)(=O)c2ccccc2F)Oc2ncc(C#Cc3cccnc3)cc2C1=O	·	36!	–	–
COc1cccc(NC(=O)N2CC3(C2)[C@H](c2ccccc2)[C@H](CO)N3C(=O)C2CC2)c1	·	–	·	·
COc1cccc(OCc2cc(C(=O)N(C)C3CCOCC3)no2)c1	–	–	·	+
C[C@H](CO)N1C[C@H](C)[C@H](CN(C)Cc2ccncc2)Oc2cc(C3=CCCC3)ccc2S1(=O)=O	·	–	·	·
CC(C)Oc1ccc(Br)cc1/C=N\NC(N)=S	–	·	–	+
N#CC(C(=O)NCc1ccccc1)c1nc2ccccc2nc1N1CCCC1 (configuration not stated)	–	·	–	+
COc1ccc(Nc2nc(-c3ccc(OC)cc3)cs2)cc1	–	–	–	–
Cc1c(CC(=O)O)c(=O)oc2c(C)c(OCc3c(F)cccc3Cl)ccc12	–	–	–	–
COc1ccccc1NC(=O)N(C)C[C@H]1Oc2ncc(Br)cc2C(=O)N([C@@H](C)CO)C[C@H]1C	·	–	·	·
Cc1ccccc1C(=O)N1CCC(C(=O)Nc2cccc(S(=O)(=O)N3CCCCC3)c2)CC1	–	–	–	–
O=C(C[C@@H]1C=C[C@@H](NS(=O)(=O)c2ccccc2F)[C@@H](CO)O1)NCCCN1CCOCC1	·	–	·	·
COCC(=O)Nc1ccc2c(c1)OC[C@@H](C)N(Cc1cc(F)ccc1F)C[C@H](C)[C@@H](OC)CN(C)C2=O	·	–	·	·
O=C(NC1CC1)c1c(O)c2ccccc2[nH]c1=O	–	44.9	–	–
COc1ccc(CC(=O)Nc2nc(-c3cc(OC)ccc3OC)cs2)cc1	–	–	–	–
Cc1ccc(S(=O)(=O)/N=C2\C(=O)c3ccccc3C([O-])=C2n2cc[n+](CCC(C)C)c2)cc1	–	·	–	·
Cc1cc(SCC(=O)OC/C(O)=C(\C#N)c2nc3ccccc3[nH]2)c(C)cc1Br	–	–	–	–
CC(C)CN(C(=O)c1cccc([N+](=O)[O-])c1)c1c(N)n(CC(C)C)c(=O)[nH]c1=O	–	–	56	–
CCC/C(C#Cc1ccc(N(C)C)cc1)=C1/c2ccccc2C(=O)N1c1ccccc1	–	–	–	+
Cc1cc(C)cc(N2C(N)=NC(N)=NC2c2cccc(Cl)c2)c1 (configuration not stated)	–	–	–	–
O=C(c1ccc2c(c1)OCO2)N1CCCCN2[C@H](CO)[C@@H](c3ccc(-c4ccccc4)cc3)[C@@H]2C1	·	–	·	·
Cc1oc(-c2ccc(Cl)cc2)nc1CN1CCCC(C(=O)N2CCOCC2)C1 (configuration not stated)	–	–	–	–
CCC(=O)c1ccc(OCC(=O)OCC(=O)c2c(N)n(C)c(=O)n(C)c2=O)cc1	–	–	–	–
CCn1c(=O)c(C(=O)NNC(=O)c2ccccc2F)c(O)c2ccccc21	–	–	–	?
O=C(O)CCC(=O)N1N=C(c2ccco2)CC1c1ccco1 (configuration not stated)	–	41	–	–

High-throughput results deposited in PubChem by several laboratories.
